NR2E3 ag-1 – agonists of human NR2E3 nuclear receptor; CHO-S Gal4-NCOR/VP16-NR2E3 two-hybrid, luciferase; inhibition of corepressor binding, % at 3.98 µM; Q9Y5X4; 360,000 compounds, 0.35% hits;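 active = inhibition above the mean of all tested compounds plus 3 SD, cut at about 70% in these data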;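 note: 0% = DMSO with NR2E3 transfected cells and 100% = cells lacking NR2E3 construct; higher means lower luciferase signal from less NR2E3 corepressor binding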
Target sequence (Q9Y5X4 whole entry, looked up, the tested form may be a part): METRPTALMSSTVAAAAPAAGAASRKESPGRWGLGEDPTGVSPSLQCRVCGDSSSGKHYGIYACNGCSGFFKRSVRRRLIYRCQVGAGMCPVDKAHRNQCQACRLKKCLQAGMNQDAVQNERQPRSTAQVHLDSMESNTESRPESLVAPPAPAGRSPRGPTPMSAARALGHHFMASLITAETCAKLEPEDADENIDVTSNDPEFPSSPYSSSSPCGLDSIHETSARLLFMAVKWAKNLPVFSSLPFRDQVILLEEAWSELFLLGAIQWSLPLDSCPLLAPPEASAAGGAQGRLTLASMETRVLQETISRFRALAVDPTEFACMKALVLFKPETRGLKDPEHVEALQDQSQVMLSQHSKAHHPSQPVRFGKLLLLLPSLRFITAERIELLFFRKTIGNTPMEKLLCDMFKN
miR122 inh – blocks miR-122 activity in Huh7 sensor cells; 340,000 compounds, 0.3% hits; activation (reporter increase), % at 12.5 µM; AID 602342; Huh7 miR-122 Renilla luciferase sensor, 48 h; neutral wells = 0, positive control = 100;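 active = mean replicate activation score at least 90 and every replicate individually at or above 90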;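 note: higher luciferase means less miR-122 activity so hits act as miR-122 inhibitors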
NR2E3 ag-2 – agonists of human nuclear receptor NR2E3; inhibition of corepressor binding, % at 4.78 µM; 320,000 compounds, 0.12% hits; GST-NR2E3/biotin-RetCOR TR-FRET, 1536-well; AID 2300;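 active = percent inhibition above the cutoff of mean plus 3 SD of all tested compounds, set per screening campaign, cut at about 20% in these data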;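 note: 0% = DMSO wells and 100% = biotin wells as full block of FRET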
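Format: 1536-well format; test system: GST-NR2E3 and biotin-RetCOR proteins; read-out basis: percent inhibition of TR-FRET ratio; timing: 5 h incubation at 4 °C; detection: time-resolved FRET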
697 NFkB inh – lowers PMA/ionomycin-induced NF-kB signal in 697 B cells. 330,000 compounds, 0.33% hits. 697 B-cell NF-kB luciferase reporter, 16 h. inhibition, % at 4 µM. AID 435022; in the data active = inhibition above about 35%
FGF22 binding – shifts melting point of recombinant human FGF22; Q9HCT0; recombinant FGF22 thermal shift, SYPRO orange fluorescence; percent of sucrose octasulfate shift, DMSO zero; activity (Tm shift, normalised), % at 9.99 µM; 340,000 compounds, 1.5% hits;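 active = mean Tm shift, scaled 0 neutral to 100 positive control, at about 1.3% or above, every replicate too, limit read from the data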
Target sequence (Q9HCT0 whole entry, looked up): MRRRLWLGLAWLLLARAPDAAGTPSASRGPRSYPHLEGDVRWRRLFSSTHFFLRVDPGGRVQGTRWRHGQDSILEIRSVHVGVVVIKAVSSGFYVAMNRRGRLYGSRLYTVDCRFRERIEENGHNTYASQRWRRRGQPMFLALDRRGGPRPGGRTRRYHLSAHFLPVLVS
Jurkat NFkB inh – lowers PMA/ionomycin-induced NF-kB signal in Jurkat cells; PMA/ionomycin-induced NF-kB luciferase reporter, luminescence; inhibition, % at 4 µM; 330,000 compounds, 0.53% hits; AID 435003; in the data active = inhibition above about 50%
* marks the source's active call; other numbers are inactive results; nt = not tested or not shown; [ ] = remark or other dose. An excerpt weighted towards active compounds, which were near 2.2% of everything screened.

SMILES | NR2E3 ag-1 | miR122 inh | NR2E3 ag-2 | 697 NFkB inh | FGF22 binding | Jurkat NFkB inh
Cc1ccc(NS(=O)(=O)c2cccc3nsnc23)cc1 | -11 | nt | 4 | -18 | 0 | 3
C[C@@H]1CCCCO[C@@H](CN(C)S(=O)(=O)c2ccccc2)[C@@H](C)CN([C@H](C)CO)C(=O)c2cc(NC(=O)CCC(F)(F)F)ccc2O1 | nt | 13[16.7 µM] | nt | nt | 15* | nt
Cc1ccc(Cl)cc1N1CCN(C(=O)CSc2nnc3n2C(C)(C)Cc2ccccc2-3)CC1 | 87* | -8 | 0 | -5 | nt | 29
O=S(=O)(NCCc1ccncc1)c1ccc(Br)cc1 | 5 | 192* | -1 | -8 | nt | -16
O=C(NNC(=O)C1CC1)c1ccc(-c2ccccc2)cc1 | -9 | 5 | 2 | 7 | 0 | 11
CCN(CC)CCNc1nc2c(c(=O)[nH]c(=O)n2C)n1CC(O)COc1ccc(Cl)cc1Cl (configuration not stated) | 2 | 0 | -1 | 13 | nt | -11
O=C(COC(=O)C1CC(=O)N(Cc2ccccc2)C1)Nc1ccc([N+](=O)[O-])cc1Br (configuration not stated) | -23 | -6 | nt | nt | 43* | nt
CC(C)NC(=O)N(C)C[C@H]1Oc2ncc(C#Cc3ccncc3)cc2C(=O)N([C@H](C)CO)C[C@@H]1C | nt | -8[16.7 µM] | nt | nt | 0 | nt
COc1ccc(NC(=O)N(C)C[C@@H]2Oc3ccc(NS(=O)(=O)c4c(C)noc4C)cc3CC(=O)N([C@H](C)CO)C[C@@H]2C)cc1 | nt | -3[16.7 µM] | nt | nt | 0 | nt
O=C(NC1CCCCCCC1O)c1ccccc1 (configuration not stated) | 27 | -11 | nt | nt | 0 | nt
Cc1ccc(NS(=O)(=O)c2csc(C(N)=O)c2)cc1C | 8 | 99* | 2 | -9 | 0 | -8
COc1cc2ccccc2cc1C(=O)OCC(=O)NC1CCS(=O)(=O)C1 (configuration not stated) | 9 | nt | -1 | 13 | 43* | 1
O=C(/C=C/c1ccccc1[N+](=O)[O-])N1CCCCC1 | 0 | nt | 2 | 6 | 43* | -15
O=C(C[C@@H]1CC[C@H]2[C@@H](COC[C@@H](O)CN2Cc2cc(F)cc(F)c2)O1)NC1CCC1 | nt | 0[16.7 µM] | nt | nt | nt | nt
COc1ccc(CCn2nnc3ccccc3c2=O)cc1OC | -63 | -6 | nt | nt | 43* | nt
NNc1ccccc1C(F)(F)F | -33 | nt | nt | nt | 43* | nt
CCOc1ccc(S(=O)(=O)Nc2ccc(C(=O)N3CCCC3)cc2)cc1 | 17 | 44 | 5 | -16 | 0 | 2
O=C(Cc1ccc(Cl)cc1)SCc1ccccc1 | -20 | 2 | 2 | 8 | 44* | -6
Fc1ccc(/C=N/Nc2ccccn2)cc1 | -39 | nt | 1 | -28 | 44* | -35
O=C(Nc1ccccc1)SC1CCCCC1 | -100 | -6 | nt | nt | 43* | nt
CCC1=Nc2cc(C(=O)NCc3ccco3)ccc2Sc2ccc(C)cc21 | 27 | 119* | -1 | nt | -1 | nt
CC1N=C(SCC(=O)c2ccc(F)cc2)N2C(C)N=C(SCC(=O)c3ccc(F)cc3)N12 (configuration not stated) | 4 | nt | nt | nt | 43* | nt
CCCCCN(C(=O)NC(=O)Nc1ccc(C)cc1C)S(C)(=O)=O | -12 | -2 | 2 | -2 | 43* | -3
COc1ccc(-c2ccc(NS(=O)(=O)c3cc([N+](=O)[O-])ccc3C)cc2)nn1 | 5 | -3 | 3 | 13 | 0 | 1
CC(C)(C)NS(=O)(=O)c1ccc(OCC(=O)Nc2ccc3c(c2)OCCO3)cc1 | -4 | 112* | 3 | 1 | nt | -3
SMILES | NR2E3 ag-1 | miR122 inh | NR2E3 ag-2 | 697 NFkB inh | FGF22 binding | Jurkat NFkB inh
COc1ccccc1NC(=O)N[C@H]1CC[C@H](CCn2cc(-c3ccccc3)nn2)O[C@H]1CO | nt | nt | nt | nt | 0 | nt
N#Cc1cccc(NC(=O)CSc2nnc(-c3n[nH]c4ccccc34)o2)c1 | -32 | nt | 5 | -24 | 1.9* | -95
O=C(N[C@H]1CC[C@@H](CCNS(=O)(=O)c2ccc(F)cc2)O[C@@H]1CO)c1cccc(F)c1 | nt | nt | nt | nt | 0 | nt
COc1ccc(S(=O)(=O)N(C)C[C@H]2OCCCC[C@H](C)Oc3ccc(NC(=O)Nc4cccc5ccccc45)cc3C(=O)N([C@@H](C)CO)C[C@@H]2C)cc1 | nt | -4[16.7 µM] | nt | nt | 1 | nt
CC/C(=N\NC(=O)c1ccc2c(c1)OCO2)C12CC3CC(CC(C3)C1)C2 | -16 | 181* | 4 | 30 | nt | -6
O=C1CCCN1c1nccs1 | 13 | 0 | 5 | 20 | 44* | 2
COc1ccc(C(=O)N/N=C/c2c[nH]c3ccccc23)cc1 | -15 | 1 | -4 | -62 | 0 | -52
CCOC(=O)c1ccc(NC(=S)Nc2ccc(C)cc2)cc1 | -3 | -7 | 1 | 4 | 1 | -19
C/C(N)=C(/C#N)C(=O)COC(=O)CNS(=O)(=O)c1c(F)cccc1F | -4 | -10 | 6 | 15 | 43* | -4
Cc1cccc(CSC(=N)N)c1 | 4 | nt | -2 | -35 | 0 | -6
Cc1cc(NC(=O)COn2nnc3ccc(S(C)(=O)=O)cc32)ccc1Br | -2 | -3 | 2 | -1 | 0 | 3
O=C(OCc1ccc([N+](=O)[O-])cc1)c1cc([N+](=O)[O-])ccc1N1CCOCC1 | 4 | nt | -1 | -18 | 0 | 19
CC(=O)Nc1ccc(C(=O)OCC(=O)NCCC2=CCCCC2)cc1 | -15 | -4 | nt | -10 | 0 | 5
CC(C)NC(=O)C1CCN(C2CCN(C(=O)C3=CCCC3)CC2)CC1 | -9 | nt | -3 | -16 | 0 | -8
c1ccc(CSc2ncnc3sccc23)cc1 | -10 | nt | -1 | 7 | 0 | -1
COC(=O)[C@]1(C)N[C@H](CN(C)C(=O)c2ccc(C(C)(C)C)cc2)[C@@H]2C(=O)N(Cc3ccccc3)C(=O)[C@@H]21 | 4 | nt | nt | -1 | 43* | 5
CCS(=O)(=O)Nc1ccc2c(c1)C(=O)N(C)C[C@H](OC)[C@H](C)CN(CCC(F)(F)F)[C@@H](C)CO2 | nt | nt | nt | nt | 0 | nt
COc1ccccc1N1CCN(C(=O)CCC(=O)O)CC1 | 21 | -6 | -2 | 8 | 43* | 11

Screens deposited in PubChem BioAssay by several laboratories.
